Tests used:
[1] = target: Opioid receptors; mu & kappa (Homo sapiens) (UniProt P41145+P35372); assay: Ratio of Ke value to kappa receptor to that of mu receptor; type: protein assay
Summary of the method: (§1)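 Selectivity ratios were taken from Ke values measured in smooth muscle (100 nM antagonist, 15 min preincubation). Kappa Ke came from guinea-pig ileum with ethylketazocine, mu Ke from guinea-pig ileum with morphine, and delta Ke from mouse vas deferens with DADLE.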

[2] = target: Delta-type opioid receptor (Mus musculus) (UniProt P32300); assay: Opioid antagonist potencies against Opioid receptor delta 1 from mouse vas-deferens preparation employing [D-Ala2,D-Leu5]enkephalin (DADLE) as agonist.; type: functional
Summary of the method: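 Electrically stimulated mouse vas deferens. Antagonist at 100 nM was incubated 15 min before the agonist DADLE. Ke = [antagonist]/(IC50 ratio − 1), using agonist IC50 with versus without antagonist in the same preparation. Ke is from an average of at least three IC50 ratios.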

[3] = target: Kappa-type opioid receptor (Rattus norvegicus) (UniProt P34975); assay: Effect on binding affinity of mutational exchange of Glu297 in the Opioid receptor kappa 1 in transiently expressed […] cells activity expressed as binding ratio with nor-BNI.
[4] = target: Mu-type opioid receptor (Cavia porcellus) (UniProt P97266); assay: Opioid antagonist potencies against Opioid receptor mu 1 from guinea pig ileum employing morphine(M) as agonist.; type: functional, tissue-based
Summary of the method: (§2)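 Electrically stimulated guinea-pig ileal longitudinal muscle. Antagonist at 100 nM was incubated 15 min before agonist (ethylketazocine for kappa, morphine for mu). Ke = [antagonist]/(IC50 ratio − 1), where the IC50 ratio is agonist IC50 with antagonist over agonist IC50 alone in the same preparation. Ke is the mean of at least three IC50 ratios.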

[5] = target: Opioid receptors; delta & kappa (Homo sapiens) (UniProt P41145+P41143); assay: Ratio of Ke value to kappa receptor to that of delta receptor; type: protein assay; summary of the method: as §1
[6] = target: Kappa-type opioid receptor (Cavia porcellus) (UniProt P41144); assay: Opioid antagonist potencies against Opioid receptor kappa 1 from guinea pig ileum employing ethylketazocine (EKC) as agonist.; type: functional, tissue-based; summary of the method: as §2
[7] = target: Kappa-type opioid receptor (Rattus norvegicus, UniProt P34975, E297K); assay: Mutant factor of the compound against kappa[E297K] with Opioid receptor kappa 1 for binding affinity.
[8] = target: Kappa-type opioid receptor (Rattus norvegicus, UniProt P34975); assay: Effect on binding affinity of mutational exchange of Glu297 in the Opioid receptor kappa 1 in transiently expressed […] cells activity expressed as binding affinity.; type: cell-based
[9] = target: Mu-type opioid receptor (Rattus norvegicus, UniProt P33535); assay: Effect on binding affinity of mutational exchange of Lys303 in the Opioid receptor mu 1 in transiently expressed […] cells activity expressed as binding affinity.; type: cell-based
Mu-type opioid receptor, sequence (P33535 whole entry, looked up): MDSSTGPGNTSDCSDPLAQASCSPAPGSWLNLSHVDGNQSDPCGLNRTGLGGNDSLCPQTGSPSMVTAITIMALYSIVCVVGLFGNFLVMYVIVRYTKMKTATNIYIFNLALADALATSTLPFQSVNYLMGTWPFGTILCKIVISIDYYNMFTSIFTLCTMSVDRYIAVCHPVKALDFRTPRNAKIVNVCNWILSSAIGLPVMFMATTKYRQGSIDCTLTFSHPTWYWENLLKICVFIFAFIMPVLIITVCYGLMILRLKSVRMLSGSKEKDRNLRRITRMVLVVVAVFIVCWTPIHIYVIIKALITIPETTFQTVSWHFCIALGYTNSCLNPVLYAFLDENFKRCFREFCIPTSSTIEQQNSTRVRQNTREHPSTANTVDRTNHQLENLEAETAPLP

Kappa-type opioid receptor (Rattus norvegicus), sequence (P34975 whole entry): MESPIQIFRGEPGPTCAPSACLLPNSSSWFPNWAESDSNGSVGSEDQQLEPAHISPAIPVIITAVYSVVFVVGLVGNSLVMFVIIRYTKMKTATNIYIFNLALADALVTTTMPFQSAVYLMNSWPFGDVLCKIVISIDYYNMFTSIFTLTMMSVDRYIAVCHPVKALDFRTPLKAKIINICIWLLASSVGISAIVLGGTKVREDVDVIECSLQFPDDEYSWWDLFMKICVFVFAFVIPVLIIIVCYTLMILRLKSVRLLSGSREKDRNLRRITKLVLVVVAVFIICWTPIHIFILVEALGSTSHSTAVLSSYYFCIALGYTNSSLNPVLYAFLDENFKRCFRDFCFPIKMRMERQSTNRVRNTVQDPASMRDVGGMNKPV
Opioid receptors; mu & kappa (Homo sapiens), sequence (P35372 whole entry, looked up): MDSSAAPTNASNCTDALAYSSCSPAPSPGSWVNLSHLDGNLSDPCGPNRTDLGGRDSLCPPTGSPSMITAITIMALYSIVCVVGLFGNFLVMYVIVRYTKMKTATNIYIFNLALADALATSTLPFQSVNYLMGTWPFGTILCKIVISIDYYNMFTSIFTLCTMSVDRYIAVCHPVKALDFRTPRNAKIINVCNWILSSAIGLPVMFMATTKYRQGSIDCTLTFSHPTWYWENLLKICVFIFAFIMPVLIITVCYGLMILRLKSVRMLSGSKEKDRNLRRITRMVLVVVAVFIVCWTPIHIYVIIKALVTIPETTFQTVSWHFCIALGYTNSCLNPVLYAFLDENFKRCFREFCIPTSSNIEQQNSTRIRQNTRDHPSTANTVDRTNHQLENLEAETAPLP
Opioid receptors; mu & kappa (Homo sapiens), sequence (P41145 whole entry, looked up): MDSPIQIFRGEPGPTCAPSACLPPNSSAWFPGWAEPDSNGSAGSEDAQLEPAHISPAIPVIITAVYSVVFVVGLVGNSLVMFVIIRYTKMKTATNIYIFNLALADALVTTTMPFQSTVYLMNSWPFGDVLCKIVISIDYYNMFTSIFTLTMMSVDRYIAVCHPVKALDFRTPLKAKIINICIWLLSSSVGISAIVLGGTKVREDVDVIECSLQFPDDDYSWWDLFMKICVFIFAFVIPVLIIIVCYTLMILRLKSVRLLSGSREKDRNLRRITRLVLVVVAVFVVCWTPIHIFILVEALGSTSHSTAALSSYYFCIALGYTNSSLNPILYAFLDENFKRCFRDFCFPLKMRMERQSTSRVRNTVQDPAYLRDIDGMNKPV
Opioid receptors; delta & kappa (Homo sapiens), sequence (P41143 whole entry, looked up): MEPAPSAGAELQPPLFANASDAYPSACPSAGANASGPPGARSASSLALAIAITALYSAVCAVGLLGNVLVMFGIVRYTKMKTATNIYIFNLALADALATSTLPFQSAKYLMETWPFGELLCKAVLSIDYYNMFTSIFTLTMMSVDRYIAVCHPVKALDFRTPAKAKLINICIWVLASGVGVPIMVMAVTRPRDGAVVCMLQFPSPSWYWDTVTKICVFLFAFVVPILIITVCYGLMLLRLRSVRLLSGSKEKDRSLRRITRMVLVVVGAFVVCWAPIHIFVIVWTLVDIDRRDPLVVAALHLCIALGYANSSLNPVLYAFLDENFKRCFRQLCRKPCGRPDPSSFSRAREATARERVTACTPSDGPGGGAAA
Opioid receptors; delta & kappa (Homo sapiens), sequence (P41145 whole entry, looked up): as the sequence (P41145 whole entry, looked up) above
Kappa-type opioid receptor (Rattus norvegicus, UniProt P34975, E297K), sequence (P34975 whole entry E297K): as the sequence (P34975 whole entry) above, with E297K counted along it
Kappa-type opioid receptor (Rattus norvegicus, UniProt P34975), sequence (P34975 whole entry, looked up): as the sequence (P34975 whole entry) above
Kappa-type opioid receptor (Cavia porcellus), sequence (P41144 whole entry): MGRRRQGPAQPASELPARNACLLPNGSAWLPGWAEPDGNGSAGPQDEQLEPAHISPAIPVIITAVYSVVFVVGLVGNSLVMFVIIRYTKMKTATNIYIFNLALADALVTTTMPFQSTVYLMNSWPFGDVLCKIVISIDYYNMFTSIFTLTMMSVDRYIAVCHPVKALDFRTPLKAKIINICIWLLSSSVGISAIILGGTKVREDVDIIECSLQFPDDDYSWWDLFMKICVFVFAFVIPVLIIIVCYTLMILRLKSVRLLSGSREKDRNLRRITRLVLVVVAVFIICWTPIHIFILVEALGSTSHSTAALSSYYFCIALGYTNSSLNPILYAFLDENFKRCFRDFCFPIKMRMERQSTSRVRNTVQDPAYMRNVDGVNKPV
Mu-type opioid receptor (Cavia porcellus), sequence (P97266 whole entry): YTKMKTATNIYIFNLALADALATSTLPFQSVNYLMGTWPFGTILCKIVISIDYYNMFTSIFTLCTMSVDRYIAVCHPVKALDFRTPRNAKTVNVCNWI
Delta-type opioid receptor (Mus musculus), sequence (P32300 whole entry): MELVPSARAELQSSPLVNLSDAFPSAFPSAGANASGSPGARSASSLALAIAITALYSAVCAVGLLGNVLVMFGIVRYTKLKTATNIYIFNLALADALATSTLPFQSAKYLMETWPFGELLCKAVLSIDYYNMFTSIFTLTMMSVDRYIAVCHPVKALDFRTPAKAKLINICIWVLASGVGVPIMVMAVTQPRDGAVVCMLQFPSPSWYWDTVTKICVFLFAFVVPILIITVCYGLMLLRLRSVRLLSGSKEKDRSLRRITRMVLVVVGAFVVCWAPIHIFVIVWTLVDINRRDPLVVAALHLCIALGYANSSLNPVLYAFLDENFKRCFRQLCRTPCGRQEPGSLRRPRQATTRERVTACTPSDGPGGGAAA

Row | Compound | Selectivity [1] | Ke [2] | Fana [3] | Ke [4] | Selectivity [5] | Ke [6] | Ki [7] | Ki [8] | Ki [9]
1 | N#CN/C(N)=N/c1ccc2[nH]c3c(c2c1)C[C@@]1(O)C2Cc4ccc(O)c5c4[C@@]1(CCN2CC1CC1)[C@H]3O5 | 5 | 9.08 nM | 2.25 | 16.1 nM | 3 | 3.13 nM | – | – | –
2 | N#CN=C(N)Nc1ccc2[nH]c3c(c2c1)C[C@@]1(O)C2Cc4ccc(O)c5c4[C@@]1(CCN2CC1CC1)[C@H]3O5 | – | – | – | – | – | – | 2.48 nM | 0.27 nM | 4.04 nM
3 | Oc1ccc2c3c1O[C@H]1c4[nH]c5c(c4C[C@@]4(O)[C@@H](C2)N(CC2CC2)CC[C@]314)C[C@@]1(O)[C@H]2Cc3ccc(O)c4c3[C@@]1(CCN2CC1CC1)[C@H]5O4 | – | – | 1 | – | – | – | – | – | –
4 | N=C(N)Nc1ccc2[nH]c3c(c2c1)C[C@@]1(O)[C@H]2Cc4ccc(O)c5c4[C@@]1(CCN2CC1CC1)[C@H]3O5 [GUANIDINONALTRINDOLE] | 208 | – | 0.75 | – | 799 | – | 12.9 nM | 0.09 nM | 9.23 nM
